According to ChEMBL document CHEMBL2346664, “Synthesis, characterization and in vitro anticancer evaluation of novel 1,2,4-triazolin-3-one derivatives” (2013):

Legend:
Type in all cases: functional
SF-268 [1] = experiment: Growth inhibition of human SF268 cells assessed as cell growth at 10 '-4 M after 48 hrs by sulforhodamine B assay; settings: SF-268, 48 h, read-out: Activity
OVCAR-3 [2] = experiment: Growth inhibition of human OVCAR3 cells assessed as cell growth at 10 '-5 M after 48 hrs by sulforhodamine B assay; settings: OVCAR-3, 48 h, read-out: Activity
MDA-MB-468 = experiment: Growth inhibition of human MDA-MB-468 cells assessed as cell growth at 10 '-4 M after 48 hrs by sulforhodamine B assay; settings: MDA-MB-468, 48 h, read-out: Activity
A498 [3] = experiment: Growth inhibition of human A498 cells assessed as growth inhibition at 10 uM after 48 hrs by sulforhodamine B assay; settings: A498, 48 h, read-out: GI
Summary of the method: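 Percent growth inhibition from the single 10^-5 M NCI-60 screen, reported as 100 minus growth percent. Growth percent was measured after 48 h drug exposure at 37 °C, 5% CO2, using TCA fixation, SRB staining and absorbance at 515 nm, against untreated controls and time-zero plates.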

PC-3 [4] = experiment: Growth inhibition of human PC3 cells assessed as cell growth at 10 '-4 M after 48 hrs by sulforhodamine B assay; settings: PC-3, 48 h, read-out: Activity
SF-539 [5] = experiment: Growth inhibition of human SF539 cells assessed as cell growth at 10 '-5 M after 48 hrs by sulforhodamine B assay; settings: SF-539, 48 h, read-out: Activity
MDA-MB-435 = experiment: Growth inhibition of human MDA-MB-435 cells after 48 hrs by sulforhodamine B assay; settings: MDA-MB-435, 48 h
Summary of the method: (§1)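 NCI 60-cell-line five-dose screen. Cells were plated at 5,000–40,000/well by doubling time and grown 24 h at 37 °C, 5% CO2. Time-zero plates were TCA-fixed. Drug from DMSO stock was tested at 0.01, 0.1, 1, 10 and 100 µM final for 48 h continuous exposure. Read-out was SRB at 515 nm. GI50 is the concentration giving 50% reduction in net protein increase versus untreated control.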

OVCAR-3 [6] = experiment: Growth inhibition of human OVCAR3 cells after 48 hrs by sulforhodamine B assay; settings: OVCAR-3, 48 h, read-out: LD50 (the source's name)
HCT-15 [7] = experiment: Growth inhibition of human HCT15 cells assessed as cell growth at 10 '-7 M after 48 hrs by sulforhodamine B assay; settings: HCT-15, 48 h, read-out: Activity
PC-3 [8] = experiment: Growth inhibition of human PC3 cells assessed as cell growth at 10 '-8 M after 48 hrs by sulforhodamine B assay; settings: PC-3, 48 h, read-out: Activity
PC-3 [9] = experiment: Growth inhibition of human PC3 cells assessed as growth inhibition at 10 uM after 48 hrs by sulforhodamine B assay; settings: PC-3, 48 h, read-out: GI
MDA-MB-231 = experiment: Growth inhibition of human MDA-MB-231 cells assessed as cell growth at 10 '-5 M after 48 hrs by sulforhodamine B assay; settings: MDA-MB-231, 48 h, read-out: Activity
SF-268 [10] = experiment: Growth inhibition of human SF268 cells assessed as cell growth at 10 '-8 M after 48 hrs by sulforhodamine B assay; settings: SF-268, 48 h, read-out: Activity
HCT-116 = experiment: Growth inhibition of human HCT116 cells assessed as cell growth at 10 '-8 M after 48 hrs by sulforhodamine B assay; settings: HCT-116, 48 h, read-out: Activity
SN12C = experiment: Growth inhibition of human SN12C cells assessed as cell growth at 10 '-7 M after 48 hrs by sulforhodamine B assay; settings: read-out: Activity
LOX IMVI = experiment: Growth inhibition of human LOXIMVI cells assessed as cell growth at 10 '-4 M after 48 hrs by sulforhodamine B assay; settings: read-out: Activity
HCT-15 [11] = experiment: Growth inhibition of human HCT15 cells after 48 hrs by sulforhodamine B assay; settings: HCT-15, 48 h; summary of the method: as §1
SK-MEL-2 = experiment: Growth inhibition of human SK-MEL-2 cells assessed as cell growth at 10 '-4 M after 48 hrs by sulforhodamine B assay; settings: SK-MEL-2, 48 h, read-out: Activity
NCI-H23 = experiment: Growth inhibition of human NCI-H23 cells assessed as cell growth at 10 '-8 M after 48 hrs by sulforhodamine B assay; settings: NCI-H23, 48 h, read-out: Activity
A498 [12] = experiment: Growth inhibition of human A498 cells assessed as cell growth at 10 '-4 M after 48 hrs by sulforhodamine B assay; settings: A498, 48 h, read-out: Activity
Summary of the method: (§2)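 Percent growth at each of the five concentrations of the 48 h continuous-exposure NCI SRB screen. Drug stocks were in DMSO at 400× the top final concentration and diluted in medium with gentamicin. Growth was calculated as [(Ti-Tz)/(C-Tz)]×100 when Ti ≥ Tz, or [(Ti-Tz)/Tz]×100 when Ti < Tz. Tz plates were fixed at drug addition; untreated wells served as control. Absorbance was read at 515 nm.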

M14 = experiment: Growth inhibition of human M14 cells assessed as cell growth at 10 '-8 M after 48 hrs by sulforhodamine B assay; settings: M14, 48 h, read-out: Activity
HOP-62 = experiment: Growth inhibition of human HOP62 cells assessed as cell growth at 10 '-6 M after 48 hrs by sulforhodamine B assay; settings: HOP-62, 48 h, read-out: Activity
K562 = experiment: Growth inhibition of human K562 cells assessed as cell growth at 10 '-7 M after 48 hrs by sulforhodamine B assay; settings: K562, 48 h, read-out: Activity
NCI-H460 = experiment: Growth inhibition of human NCI-H460 cells assessed as cell growth at 10 '-8 M after 48 hrs by sulforhodamine B assay; settings: NCI-H460, 48 h, read-out: Activity
HT-29 = experiment: Growth inhibition of human HT-29 cells assessed as growth inhibition at 10 uM after 48 hrs by sulforhodamine B assay; settings: HT-29, 48 h, read-out: GI
RXF 393 = experiment: Growth inhibition of human RXF393 cells assessed as cell growth at 10 '-5 M after 48 hrs by sulforhodamine B assay; settings: RXF 393, 48 h, read-out: Activity
MCF7 = experiment: Growth inhibition of human MCF7 cells assessed as growth inhibition at 10 uM after 48 hrs by sulforhodamine B assay; settings: MCF7, 48 h, read-out: GI
SF-539 [13] = experiment: Growth inhibition of human SF539 cells assessed as cell growth at 10 '-7 M after 48 hrs by sulforhodamine B assay; settings: SF-539, 48 h, read-out: Activity
HOP-92 = experiment: Growth inhibition of human HOP92 cells assessed as cell growth at 10 '-6 M after 48 hrs by sulforhodamine B assay; settings: HOP-92, 48 h, read-out: Activity
ACHN = experiment: Growth inhibition of human ACHN cells assessed as cell growth at 10 '-7 M after 48 hrs by sulforhodamine B assay; settings: read-out: Activity; summary of the method: as §2
U-251 = experiment: Growth inhibition of human U251 cells after 48 hrs by sulforhodamine B assay; settings: U-251, 48 h
[14] = read-out: LD50 (the source's name)

## Cc1cc(=O)oc2cc(OCCn3c(C)nn(-c4ccc(Cl)cc4)c3=O)ccc12
SF-268 [1]
  growth at 100 µM: 36%
OVCAR-3 [2]
  growth at 10 µM: 7%
MDA-MB-468
  growth at 100 µM: -5%
A498 [3]
  inhibition of growth at 10 µM: 74.3%
PC-3 [4]
  growth at 100 µM: 34%
SF-539 [5]
  growth at 10 µM: 25%
MDA-MB-435
  GI50: 2.69 µM
  TGI: 8.37 µM
MDA-MB-435; [14]
  CC50: > 1 µM
OVCAR-3 [6]
  CC50: > 1 µM
HCT-15 [7]
  growth at 0.1 µM: 95%
PC-3 [8]
  growth at 0.01 µM: 97%
PC-3 [9]
  inhibition of growth at 10 µM: 51.5%
MDA-MB-231
  growth at 10 µM: 42%
SF-268 [10]
  growth at 0.01 µM: 104%
HCT-116
  growth at 0.01 µM: 101%
SN12C
  growth at 0.1 µM: 90%
LOX IMVI
  growth at 100 µM: 30%
HCT-15 [11]
  GI50: 3.2 µM
  TGI: > 1 µM
HCT-15 [11]; [14]
  CC50: > 1 µM
SK-MEL-2
  growth at 100 µM: 14%
NCI-H23
  growth at 0.01 µM: 98%
A498 [12]
  growth at 100 µM: -8%
M14
  growth at 0.01 µM: 101%
HOP-62
  growth at 1 µM: 89%
K562
  growth at 0.1 µM: 106%
NCI-H460
  growth at 0.01 µM: 104%
HT-29
  inhibition of growth at 10 µM: 99.3%
RXF 393
  growth at 10 µM: 18%
MCF7
  inhibition of growth at 10 µM: 84.2%
SF-539 [13]
  growth at 0.1 µM: 103%
HOP-92
  growth at 1 µM: 83%
ACHN
  growth at 0.1 µM: 106%
U-251
  GI50: 4.18 µM
  TGI: 7.23 µM
U-251; [14]
  CC50: > 1 µM
